ChEMBL document CHEMBL4002644, “Discovery of GBT440, an Orally Bioavailable R-State Stabilizer of Sickle Cell Hemoglobin” (ACS Med Chem Lett, 2017)

Key:
[1] = system: Hemoglobin HbA (Homo sapiens), P69905+P68871 [E7V]; experiment: Induction of R-state stabilization of Hb betaGlu6Val mutant in sickle disease patient purified HbS/HbA mixture assessed as change from baseline of partial pressure of O2 at which HbS is 50% saturated with O2 at 30 uM preincubated for 45 mins followed by oxygenation for 10 mins and subsequent deoxygenation by hemoximetry relative to control
Method in brief: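 Oxygen equilibrium curves were run on a Hemox Analyzer using Hb purified from sickle disease blood (an HbA/HbS mixture) at 25 μM. Compound was tested at 30 μM, or at 500 μM where noted. The read-out was the % change from baseline in the pO2 at which HbS is 50% saturated (Δp50).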

[2] = species on record: Homo sapiens; experiment: Induction of R-state stabilization of sickle cell Hb betaGlu6Val mutant purified from sickle cell patient assessed as inhibition of KH2PO4-induced polymerization by measuring change from baseline of delay time for onset of polymerization at 75 uM preincubated for 1 hr followed by deoxygenation for …; parameters: scale not given: the % may be the effect or the level left
[3] = system: Hemoglobin HbA (Homo sapiens), P69905+P68871 [E7V]; experiment: Induction of R-state stabilization of Hb betaGlu6Val mutant in sickle cell disease transfused human whole blood assessed as change from baseline of partial pressure of O2 at which HbS is 50% saturated with O2 at 1 mM preincubated for 45 mins followed by 20 mins oxygenation/deoxygenation cycle by hemoximetry relative to control
Method in brief: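 Whole blood from transfused SCD subjects, at 20% hematocrit (Hb 1 mM), was run with compound at 1 mM. Oxygen equilibrium curves were measured by hemoximetry. The value is the % change from baseline in the pO2 giving 50% O2 saturation (Δp50).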

[4] = system: Blood; experiment: Half life in Sprague-Dawley rat blood at 7.2 to 120 mg/kg, po by LC-MS/MS analysis; format: ADME, organism-based; settings: in vivo
[5] = system: Rattus norvegicus; experiment: Dose normalized AUC (0 to infinity) in Sprague-Dawley rat at 7.2 to 120 mg/kg, po by LC-MS/MS analysis; format: ADME, organism-based; settings: in vivo
Method in brief: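 Rat oral PK: AUC(0–∞) divided by the oral dose, expressed as (ng·h/mL)/(mg/kg).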

Row | SMILES | Activity [1] | Activity [2] | Activity [3] | t1/2 [4] | AUC/dose [5]
1 | COc1cc(C=O)c(OCc2cccnc2-c2c(C)cnn2C)cn1 | 27.4% | 64.5% |  |  | 
2 | CC(C)n1nccc1-c1ncccc1COc1ccccc1C=O |  | 136% | 80.6% | 2.1 h | 1059 ng·h/mL/mg/kg
3 | COc1cc(C=O)c(OCc2cccc3ocnc23)cn1 | 37% |  |  |  | 
4 | COc1cc(C=O)c(OCc2cncc(-c3ccn[nH]3)c2)cn1 | 9% |  |  |  | 
5 | COc1cc(C=O)c(OCc2cc3ccccc3nc2Cl)cn1 | 4% |  |  |  | 
6 | COc1cc(C=O)c(OCc2cc(Br)cn3ccnc23)cn1 | 11.7% |  |  |  | 
7 | COc1cc(C=O)c(OCc2cc(-c3nn[nH]n3)cn3ccnc23)cn1 | 21.1% |  |  |  | 
8 | COc1cc(C=O)c(OCc2ccc3ccncc3c2)cn1 | 13.7% |  |  |  | 
9 | COc1cc(C=O)c(OCc2cc3ccccc3nc2-c2ccn[nH]2)cn1 | 14.2% |  |  |  | 
10 | COCCOc1cc(C=O)c(OCc2cccnc2-c2ccnn2C(C)C)cn1 | 55.9% | 77.8% | 68.9% | 1.5 h | 1950 ng·h/mL/mg/kg
11 | CC(C)n1nccc1-c1ncccc1COc1cccnc1C=O | 53.3% | 70.3% | 56.4% | 0.7 h | 34.2 ng·h/mL/mg/kg
12 | COc1cc(C=O)c(OCc2cc(C#N)cn3ccnc23)cn1 | 3.5% |  |  |  | 
13 | COc1cc(C=O)c(OCc2cncc(-c3ccn(C)n3)c2)cn1 | 29.4% |  |  |  | 
14 | COc1cc(C=O)c(OCc2cccc3c2cnn3C)cn1 | 32.7% |  |  |  | 
15 | COc1cc(C=O)c(OCc2cc(-c3ccn[nH]3)cn3ccnc23)cn1 | 2.8% |  |  |  | 
16 | COc1cc(C=O)c(OCc2ccc3ccccc3n2)cn1 | 43.2% |  |  |  | 
17 | COc1cc(C=O)c(OCc2cccn3ccnc23)cn1 | 44.4% |  |  |  | 
18 | Cc1ccc(OCc2cccnc2-c2ccnn2C(C)C)c(C=O)n1 | 61.7% | 62.6% | 65.4% | 1.5 h | 1710 ng·h/mL/mg/kg
19 | COc1cc(C=O)c(OCc2ccnc3cccnc23)cn1 | 23.1% |  |  |  | 
20 | CC(C)n1nccc1-c1ncccc1COc1cnc(O)cc1C=O | 59.6% | 128% | 62.5% |  | 
21 | COc1cc(C=O)c(OCc2cncc(-c3ccnn3C)c2)cn1 | 11.2% |  |  |  | 
